Compound activity (PubChem BioAssay)
NR2E3 ag-1: human photoreceptor-specific nuclear receptor agonism | Q9Y5X4 | inhibition of corepressor binding, % at 3.98 µM | CHO-S Gal4-NCOR/VP16-NR2E3 two-hybrid, luciferase | AID 602229 | actives 0.35% (n = 360,000);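 active = inhibition above the mean of all tested compounds plus 3 SD, cut at about 70% in these data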;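 also: 0% = DMSO with NR2E3 transfected cells and 100% = cells lacking NR2E3 construct; higher means lower luciferase signal from less NR2E3 corepressor binding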
Target sequence (Q9Y5X4 whole entry, looked up, the tested form may be a part): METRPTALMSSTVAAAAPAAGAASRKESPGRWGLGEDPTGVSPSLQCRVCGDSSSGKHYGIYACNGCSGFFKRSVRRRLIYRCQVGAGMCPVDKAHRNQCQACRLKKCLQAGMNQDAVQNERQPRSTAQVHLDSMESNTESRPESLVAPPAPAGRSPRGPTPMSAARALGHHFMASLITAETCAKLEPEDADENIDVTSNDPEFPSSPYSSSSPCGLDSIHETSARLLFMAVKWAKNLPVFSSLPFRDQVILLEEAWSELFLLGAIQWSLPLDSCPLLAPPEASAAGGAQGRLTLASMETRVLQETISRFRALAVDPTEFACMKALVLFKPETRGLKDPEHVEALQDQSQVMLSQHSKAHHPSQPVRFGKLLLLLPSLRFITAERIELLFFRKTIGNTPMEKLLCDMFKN
GalR3 antagonist: blocks the human galanin receptor 3; O60755; HEK293 GalR3-CNG cAMP membrane potential fluorescence; galR3 body fused to GalR1 C-terminus; inhibition, % at 3 µM; actives 0.44% (n = 360,000); AID 651719;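 active = inhibition above the screen-wide average plus 3 SD, cut at about 13% in these data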;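 also: forskolin and galanin both at EC90 stimulate the cells; cAMP rise reported by CNG channel membrane potential dye signal; 0% = forskolin plus galanin with DMSO and 100% = forskolin alone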
Target sequence (O60755 1-299 limits assumed): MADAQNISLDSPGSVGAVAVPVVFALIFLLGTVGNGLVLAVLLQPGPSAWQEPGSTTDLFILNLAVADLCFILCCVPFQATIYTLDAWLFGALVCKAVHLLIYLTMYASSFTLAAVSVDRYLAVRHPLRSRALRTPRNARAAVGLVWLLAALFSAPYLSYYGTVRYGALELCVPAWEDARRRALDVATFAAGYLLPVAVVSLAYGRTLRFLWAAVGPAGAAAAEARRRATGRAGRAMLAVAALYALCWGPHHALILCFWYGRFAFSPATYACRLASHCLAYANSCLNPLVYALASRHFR
697 NFkB inh: inhibitors of the PMA/ionomycin-induced NF-kB reporter in 697 B cells; 697 B-cell NF-kB luciferase reporter, 16 h; inhibition, % at 4 µM; actives 0.33% (n = 330,000); AID 435022; in the data active = inhibition above about 35%
NR2E3 ag-2: agonists of human nuclear receptor NR2E3; GST-NR2E3/biotin-RetCOR TR-FRET, 1536-well; inhibition of corepressor binding, % at 4.78 µM; actives 0.12% (n = 320,000); Q9Y5X4;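 active = percent inhibition above the cutoff of mean plus 3 SD of all tested compounds, set per screening campaign, cut at about 20% in these data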;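 also: 0% = DMSO wells and 100% = biotin wells as full block of FRET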
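Material: NR2E3–RetCOR corepressor complex / Amount: 1.35 nM GST-NR2E3 / Medium: Tris pH 7.5 / Compound: single nominal compound dose of 4.8 µM / Incubation: 5 h at 4 °C / Technique: TR-FRET, Eu(K)-anti-GST donor, streptavidin-D2 acceptor, ex 340, em 617/671 nm / Read-out basis: percent loss of FRET ratio relative to control wells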
Jurkat NFkB inh: inhibitors of the PMA/ionomycin-induced NF-kB reporter in Jurkat cells. PMA/ionomycin-induced NF-kB luciferase reporter, luminescence. inhibition, % at 4 µM. actives 0.53% (n = 330,000). AID 435003; in the data active = inhibition above about 50%
Gli-Sufu antag: blocks Gli-Sufu signaling in a luciferase reporter; Sufu-KO-LIGHT fibroblasts, Gli luciferase reporter luminescence; inhibition, % at 5 µM; actives 0.74% (n = 340,000); AID 588413;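 active = inhibition above about 55%, limit read from the data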;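 also: 0% = DMSO-treated cells and 100% = wells with medium but no cells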
Jurkat NFkB conf: inhibitors of the PMA/ionomycin-induced NF-kB reporter in Jurkat cells, retest. shares compounds with Jurkat NFkB inh. Jurkat NF-kB luciferase, 16 h. inhibition, % at 4 µM. actives 27% (n = 2,700). AID 435020;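 active = inhibition reaching about 45% at 4 µM in either replicate, limit read from the data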;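 also: plate controls were PMA/ionomycin stimulated DMSO wells for no effect and unstimulated DMSO wells for full effect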
697 NFkB conf: inhibitors of the PMA/ionomycin-induced NF-kB reporter in 697 B cells, retest; AID 449746; inhibition, % at 4 µM; shares compounds with 697 NFkB inh; actives 35% (n = 2,000); 697 B-cell NF-kB luciferase, 16 h; in the data active = inhibition mostly above about 28%, no sharp cut-off; inactive = mostly below about 22%
Gli-Sufu confirm: Gli-SUFU antagonism confirmation, single concentration; shares compounds with Gli-Sufu antag; Sufu-KO-LIGHT cells, Gli luciferase reporter, luminescence; inhibition, % at 5 µM; actives 40% (n = 2,500);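 active = mean inhibition at 5 µM reaching about 45%, limit read from the data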;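 also: plate controls were DMSO-treated cells for no effect and wells lacking cells for full effect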
SufuKO cytotox: cytotoxic in Gli-SUFU antagonist counter-screen; AID 651994; cytotoxicity, % at 5 µM; Sufu-KO-LIGHT cells cytotoxicity, ATP luminescence; actives 32% (n = 2,500); shares compounds with Gli-Sufu antag;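 active = mean cytotoxicity at 5 µM above about 25%, limit read from the data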;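 also: cells exposed to compound overnight for roughly 16 to 18 hours; plate controls were DMSO wells with cells for no effect and medium without cells for full effect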
Wnt3a counter: counter-screen for Gli-SUFU antagonists: Wnt3a reporter inhibition; Wnt-LIGHT cells, Wnt3a-driven luciferase reporter, luminescence; inhibition, % at 6.25 µM; AID 651995; actives 20% (n = 2,500); shares compounds with Gli-Sufu antag;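 active = mean inhibition above about 25%, limit read from the data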
Active calls of the source: *; . = not tested or not shown. Hits are enriched below; roughly 1.8% of the tested compounds scored in any of these assays.

SMILES	NR2E3 ag-1	GalR3 antagonist	697 NFkB inh	NR2E3 ag-2	Jurkat NFkB inh	Gli-Sufu antag	Jurkat NFkB conf	Gli-Sufu confirm	SufuKO cytotox	Wnt3a counter	others
CCC[C@H]1NC(=O)[C@H](C)N(C)C(=O)C(C)(C)C(=O)C(C)NC(=O)[C@H](Cc2ccc(OC)cc2)N(C)C(=O)[C@H](C(C)C)N(C)C(=O)CNC(=O)[C@H](CC(C)C)N(C)C(=O)CNC(=O)[C@H]([C@@H](C)CC)OC(=O)[C@H]1C (some centres not stated)	.	.	-28	.	82*	75*	42	89*	58*	61*
Cc1[nH]c2ccccc2c1CC(=O)Nc1ccc(Nc2cccnc2)c(-c2cc(F)cc(F)c2)c1	.	-3	.	.	.	.	.	.	.	.
COc1ccc(-c2c(C#N)c(N)nc3c2CCc2ccccc2-3)cc1OC	.	-7	24	1	67*	54	44	56*	18	-8
Cc1cc(Cl)c2oc(C(=O)N3CCN(c4ccncc4)CC3)c(C)c2c1	38	-5	-50	7	61*	68*	15	26	23	-36
C/C(=N\NC(=O)c1ccc(OC2OCCOC2Oc2ccc(C(=O)N/N=C(\C)c3ccncc3)cc2)cc1)c1ccncc1 (configuration not stated)	-10	-2	-47	3	52*	-2	8	.	.	.
COc1ccc(CNC(=O)c2sc(=O)n(Cc3cc(Cl)ccc3OC)c2C)cc1	39	-6	.	.	.	.	.	.	.	.
CCn1c(/C=C/Nc2ccccc2)[n+](CC)c2ccc(Cl)cc21	-8	-2	-27	0	58*	52	9	43	25	-33
CCN(CC)CCN(C(=O)c1cc2ccccc2cc1OC)c1nc2ccc(F)cc2s1	-5	-6	1	4	-22	51	.	28	-2	-35
O=C(Nc1ccon1)c1cc2c(s1)CCCC2	-100	.	-13	1	-157	-81	-84	.	.	.
COc1ccc(-c2nnc(SCc3ccccc3F)o2)cc1	-176	3	-204	-3	-161	-99	-87	.	.	.
O=C(Nc1ccccc1O)c1nc(Cl)ccc1Cl	-4	-1	1	0	7	50	.	36	22	-20
COc1cccc(C(=O)Cn2c(=N)n(C)c3ccccc32)c1	-136	-1	-304	-3	-98	-111	.	.	.	.	697 NFkB conf=-273
C#CC[N+](C)(C)CCCCCCCCCCCC	5	4	30	2	71*	84*	52*	81*	28*	22
Cc1cccc(Oc2ccc(NC(=O)c3ccccc3C(=O)O)cc2)c1C	-3	-4	10	-3	16	-5	.	.	.	.
CCOCCOC(=O)c1[nH]c2c(c1C)C(=O)CC(c1ccccc1)C2 (configuration not stated)	23	3	-53	1	60*	52	51*	53*	60*	-40
CSc1ccccc1NC(=S)NCc1ccc(Cl)cc1	-36	-4	-27	-3	-24	-10	.	.	.	.
COc1ccc(C2=NOC(C(=O)NCc3ccccc3)C2)cc1 (configuration not stated)	9	.	-92	2	64*	55*	14	38	54*	-31
CN(C)c1cc[n+](CC(=O)c2ccc(-c3ccccc3)cc2)cc1	6	-4	62*	0	73*	88*	60*	86*	38*	39*	697 NFkB conf=46*
CCCCCCCOc1ccc(OC(=O)c2cccnc2)cc1	9	0	-139	3	85*	74*	53*	60*	20	-8
CC(=O)Nc1ccc(S(=O)(=O)N2c3ccccc3C(C)=CC2(C)C)cc1	0	-4	-25	2	62*	57*	53*	52*	54*	23
COc1ccccc1N1CCN(/N=C/c2ccc(O)c(O)c2)CC1	.	0	-63	-1	34	55	.	25	1	18
CCOCCCn1c(SCc2nc3ccccc3s2)nc2ccccc2c1=O	-57	-6	-82	1	-29	54	.	30	16	-145
Cc1cc(NS(=O)(=O)c2cn(C)nc2C)no1	-21	-1	4	3	8	-3	.	.	.	.
CC1CCCN(c2cccc3c2S(=O)(=O)N(Cc2cccc(Cl)c2)[C@@H](C)[C@H](c2ccccc2)O3)C1 (some centres not stated)	.	-6	.	.	.	.	.	.	.	.
O=C(CNCc1ccc(F)cc1)Nc1cc(S(=O)(=O)N2CCOCC2)ccc1Cl	19	-5	5	.	-2	7	.	.	.	.
SMILES	NR2E3 ag-1	GalR3 antagonist	697 NFkB inh	NR2E3 ag-2	Jurkat NFkB inh	Gli-Sufu antag	Jurkat NFkB conf	Gli-Sufu confirm	SufuKO cytotox	Wnt3a counter	others
Cc1cccc(N(C)S(=O)(=O)c2ccc(-c3cnc(C4CC4)o3)cc2)c1	37	10	-122	0	62*	59*	54*	57*	55*	-15
Cc1c(C(=O)N/N=C/c2ccc(Cl)cc2)[nH]c2ccc(Cl)cc12	17	-1	23	1	52*	50	51*	55*	58*	-34
CC(C)(C)c1ccc(C(=O)N2CCCCCC2=O)cc1	45	-2	71*	1	54*	43	67*	.	.	.	697 NFkB conf=66*
CC(NC(=O)CCNC(=O)c1ccccc1Cl)C1CC2CCC1C2 (configuration not stated)	19	3	9	6	-2	55	.	18	18	-34
COc1cc(/C=N/O)ccc1OCc1ccc(C(=O)O)cc1	-167	-5	85*	-1	85*	-117	67*	.	.	.	697 NFkB conf=48*
Clc1cccc(Cl)c1/C=C/c1nc2ccccc2[nH]1	-148	.	-111	4	-159	-74	-103	.	.	.
C/C(=N\NC(=O)c1ccc(F)cc1)c1ccccn1	-61	-11	-371	-1	100*	12	-21	.	.	.	697 NFkB conf=0
O=C(NCc1cccs1)C1CC(=O)N(Cc2ccccc2)C1 (configuration not stated)	23	3	-11	.	-4	-1	.	.	.	.
